Most compounds without a hit are left out; they make up all but 3.7% or so of the library.
hERG protect = compounds protecting human hERG from proarrhythmic drug block; Q12809; CHO-hERG, FluxOR thallium flux, dofetilide IC70 present; activation (rescue from dofetilide block), less the hit threshold, % at 10 µM; hit rate 0.51% among 310,000;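 active means activation above the mean of controls blocked by dofetilide plus 5 SD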;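 further: thallium influx through hERG after potassium depolarization seen as dye fluorescence rise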
KCNQ1 inh = inhibitors of human KCNQ1 potassium channel | P51787 | CHO-K1 KCNQ1, FluxOR thallium flux fluorescence; hits give high values | B-score at 10 µM | hit rate 1.3% among 310,000 | AID 2642;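 active means compounds whose thallium flux B-score, printed positive for inhibition, exceeds three library SD while starting fluorescence stays within three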;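 further: channel opened by potassium depolarization with thallium stimulus after 20 min compound exposure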
Kir21 block = Kir2.1 (mouse) channel inhibition; B-score at 10 µM; hit rate 0.85% among 310,000; P35561; AID 1672; HEK293-Kir2.1, FluxOR thallium flux fluorescence; hits give low values;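 active means fluorescence ratio B-score at or below minus 3 SD of library scores, with starting-brightness B-score within 2 SD, cut at about -4.2 in these data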;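 further: channel flux triggered by added potassium and thallium sulfate stimulus; B-score of peak minus minimum fluorescence over baseline after thallium stimulus; more negative B-score means stronger Kir2.1 block with less thallium influx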
KCNQ1 pot = human KCNQ1 channel potentiation or activation | P51787 | B-score at 10 µM | CHO-K1 KCNQ1, thallium flux FluxOR fluorescence; hits give high values | hit rate 0.35% among 310,000 | AID 2648;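 active means fluorescence ratio B-score, a plate-corrected score, at least three library SD, with initial intensity B-score within 5 SD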
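System: CHO-K1 cells stably expressing KCNQ1 / Medium: assay buffer for compound exposure, DMSO matched across wells / Reagent: thallium- and potassium-containing depolarizing buffer / Compound: one concentration, matched DMSO / Incubation: 20 min compound pretreatment at room temperature / Measured by: kinetic FluxOR fluorescence, 10 s baseline plus 110 s post-stimulus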
KCNK3 block = human KCNK3 channel inhibition, primary screen; O14649; CHO-KCNK3 thallium flux, FluxOR fluorescence; hits give low values; B-score at 10 µM; hit rate 0.84% among 340,000;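 active means B-score under library mean minus 4 SD, starting fluorescence ratio at most library mean plus 5 SD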;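 further: more negative B-score means stronger inhibition of thallium flux through KCNK3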
KCNK9 block = blocks the human KCNK9 two-pore domain potassium channel; Q9NPC2; hit rate 1.2% among 310,000; HEK293 KCNK9, FluxOR thallium flux fluorescence; hits give low values; B-score at 10 µM;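 active means ratio B-score over 3 SD below the library mean, with starting fluorescence within 5 SD of its mean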;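 further: negative B-score means less thallium flux so channel inhibition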
Target sequence (Q9NPC2 whole entry, looked up, the tested form may be a part): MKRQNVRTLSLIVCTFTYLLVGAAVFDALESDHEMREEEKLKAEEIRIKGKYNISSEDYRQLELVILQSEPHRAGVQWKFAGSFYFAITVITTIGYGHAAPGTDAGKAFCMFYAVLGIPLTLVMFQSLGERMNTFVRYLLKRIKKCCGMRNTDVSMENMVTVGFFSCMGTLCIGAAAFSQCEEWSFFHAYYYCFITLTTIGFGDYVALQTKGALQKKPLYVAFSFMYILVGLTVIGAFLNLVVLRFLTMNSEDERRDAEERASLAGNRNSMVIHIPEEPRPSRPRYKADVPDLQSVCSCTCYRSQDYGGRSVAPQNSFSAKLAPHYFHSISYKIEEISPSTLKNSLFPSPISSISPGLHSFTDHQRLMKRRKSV
Large screens that a line does not name were inactive.

O=C(Nc1nc(=S)ss1)c1ccc(Cl)cc1Cl	hERG protect 41, KCNQ1 pot 15
N#C/C(=C/c1ccc(N2CCCCC2)cc1)c1cccc(F)c1	none
O=C(CNC(=O)c1ccc(Cl)cc1)OCC(=O)c1ccccc1	none
COc1cc(C)c(NC(=O)C(=S)N2CCCC2)cc1C	none
CCC(C)(C)n1nnnc1C(c1ccc(C)cc1)N(Cc1ccco1)Cc1cccs1 (stereo not drawn)	KCNK9 block -6.9
COc1ccccc1C(CCN(Cc1ccccc1)C(C)=O)c1ccco1 (stereo not drawn)	Kir21 block -5.28
CC1=C/C(=N\Nc2ccccc2[N+](=O)[O-])CC(C)(C)C1	KCNQ1 inh 7
Cc1onc(-c2ccccc2Cl)c1C(=O)Nc1nnc(-c2ccc(Cl)cc2Cl)s1	KCNQ1 inh 8
COc1ccc(CN2[C@@H](CC(=O)O)c3cc(C(F)(F)F)ccc3S2(=O)=O)cc1	hERG protect 6.4
CN(C)CCCNc1c2ccccc2nc2ccccc12	none
COc1ccc2[nH]c(-c3ccccc3)cc2c1	none
CCOc1ccc(-n2cc(C(=O)c3cc(Cl)ccc3O)cc(C#N)c2=O)cc1	KCNQ1 inh 8
CC(C)(C)NC(=O)COc1ccc(-c2ccccc2)cc1	KCNK9 block -7.7
CCC1(c2ccccc2)NC(=S)N(c2ccc(C)c(C)c2)N1 (stereo not drawn)	hERG protect 47.1, KCNQ1 pot 91
Cc1sc2nc(C3CC3)nc(SCC(=O)N3CCCc4ccccc43)c2c1C	none (no result: KCNK3 block)
O=C(Cc1ccccc1Cl)Nc1cccc(S(=O)(=O)N2CCCCCC2)c1	none (no result: hERG protect, KCNQ1 inh, Kir21 block, KCNQ1 pot, KCNK9 block)
COc1ccc(CCN(C)C(=O)COc2ccc(C(=O)c3ccccc3)cc2)cc1OC	none
Cc1ccc2c(c1)[nH]c1c(=O)n(Cc3ccco3)cnc12	none
CCSc1cc(N2CC(C)OC(C)C2)nc(-c2ccccc2Cl)n1 (stereo not drawn)	KCNK3 block -9.1
COc1ccccc1OCC(=O)Nc1cc(C)ccc1NC(=O)c1ccco1	none
COC(=O)c1cc2sccc2n1Cc1ccc(C)cc1	KCNK9 block -8
O=C1/C(=C/c2ccc([N+](=O)[O-])cc2)Oc2cc(O)ccc21	KCNQ1 inh 6
O=C(NCC(c1cccs1)N1CCOCC1)c1ccccc1NS(=O)(=O)c1ccc(Cl)c([N+](=O)[O-])c1 (stereo not drawn)	KCNQ1 inh 13
Cc1cc(C(F)(F)F)n(-c2nc(C(=O)NN)cs2)n1	hERG protect 5.0
CCOc1ccccc1NC(=O)c1ccccc1-c1ccccc1	Kir21 block -4.85
COc1cccc(C(C)NC(=O)Nc2cccc(C(F)(F)F)c2)c1 (stereo not drawn)	KCNK9 block -6.8
C(C#CCCCCCCCCC[n+]1ccccc1)#CCCCCCCCCC[n+]1ccccc1	Kir21 block -14.7
CCC(C(=O)NC1CCCCC1)N(Cc1cccs1)C(=O)c1snc(C(N)=O)c1N (stereo not drawn)	KCNQ1 inh 6
Cn1cc(/C=C2\SC(=O)NC2=S)c2ccccc21	hERG protect 16
CN(C)CCC(Oc1ccccc1OCc1ccccc1)c1ccccc1 (stereo not drawn)	Kir21 block -4.6
CC1CCN(C(=O)Nc2ccc3nsnc3c2)CC1	none
C/C=C(\C)CN1CCC(Oc2cccc(C(=O)NCc3ccccn3)c2)CC1	none
COc1ccc2c(c1OC)C(=O)OC2Nc1nc(-c2ccc(-c3ccccc3)cc2)cs1 (stereo not drawn)	KCNK9 block -7.07
CC(=O)Nc1ccc(S(=O)(=O)N2CCN(c3nc(NC4CCCC4)c4ccccc4n3)CC2)cc1	KCNQ1 inh 6
O=C(CCCc1ccccc1)N1CCN(c2ccc([N+](=O)[O-])cc2)CC1	none
CC1C(=O)C(C)C(c2ccc(Br)cc2)NC1c1ccc(Br)cc1 (stereo not drawn)	KCNQ1 inh 6
COc1cccc(NC(=O)c2ccccc2OCc2c(C)noc2C)c1	KCNK3 block -11.3 (no result: hERG protect, KCNQ1 inh, Kir21 block, KCNQ1 pot, KCNK9 block)
O=C(O)c1ccc(CN2CCCCC2)o1	hERG protect 5.1
CC1CCC(n2c(=S)[nH]c3ccccc3c2=O)CC1 (stereo not drawn)	hERG protect 18, KCNQ1 pot 56
Cc1ncc(CN2CCC(n3nccc3NC(=O)c3ccccc3)CC2)s1	none
O=C(O)c1ccc(/C=C/c2ccc3cccc(O)c3n2)cc1	none
COc1ccc(NC(=O)C(=O)NNC(=O)c2cccs2)c(OC)c1	hERG protect 12.1, KCNQ1 pot 22
CCOc1ccc2[nH]c(=O)c(CN(CCc3ccccc3)C(=O)N3CCOCC3)cc2c1	none
COc1ccc(S(=O)(=O)CC(=O)c2cc3cc(Br)ccc3oc2=O)cc1	none
CCN(CC)c1ccc2cc(NC(=O)CCC(=O)O)c(=O)oc2c1	KCNQ1 inh 14
CC(C)CNC(=O)c1nn(Cc2ccccc2)c(=O)c2ccccc12	none
CCN(CC)c1ccc(NC(=S)NC(=O)c2ccco2)cc1	hERG protect 52.9, KCNQ1 pot 35
CCOC(=O)C(CSCC(=O)c1ccc(Br)cc1)NC(=O)OC(C)(C)C (stereo not drawn)	none (no result: KCNK3 block)
CC(=O)Nc1ccc(NC(=O)CSCc2ccccc2Cl)cc1	none
COC(=O)/C(=C/c1cn(C(C)=O)c2ccccc12)[N+](=O)[O-]	none (no result: hERG protect, KCNQ1 inh, Kir21 block, KCNQ1 pot, KCNK9 block)
Cc1ccc(NC(=S)NCCSc2ccc(Cl)cc2)cc1	none
CC1CCCCN1CCNC(=O)Cn1nc(-c2ccccc2)ccc1=O (stereo not drawn)	none
CC(Oc1ccccc1)c1ccnn1S(=O)(=O)c1ccccc1 (stereo not drawn)	Kir21 block -8.6
COCCOC(=O)C1=C(C)NC(=O)NC1c1cn(-c2ccccc2)nc1-c1cccs1 (stereo not drawn)	none
CN(C)CCCN(C(=O)c1ccc([N+](=O)[O-])s1)c1nc2cc3c(cc2s1)OCCO3	none
Cc1ccc(OCC(=O)NC2CCS(=O)(=O)C2)c(C)c1 (stereo not drawn)	none
Clc1ccc(OCc2cc(-c3ccccc3)no2)c(Cl)c1	KCNK9 block -7.4
Cc1ccc(C(=O)c2ccc([N+](=O)[O-])cc2)cc1C	none
CCCCOC(=O)c1cc(C)nc2ccc(Br)cc12	hERG protect 6.5
COc1cc(NC(=O)c2ccc(=O)[nH]n2)cc(OC)c1OC	none
Cc1ccc(C23CC4CC(CC(C(=O)N5CCOCC5)(C4)C2)C3)cc1	none
COc1cc(C(=O)NCCc2ccc(F)cc2)ccc1OCC(=O)N1CCOCC1	none
Cc1cc(N2CCN(C)CC2)nc(N2CCOCC2)n1	hERG protect 8.0
CN(CC(=O)Nc1ccccc1Cl)C(=O)c1cc(C2CC2)nn1-c1ccccc1	none (no result: hERG protect, KCNQ1 inh, Kir21 block, KCNQ1 pot, KCNK9 block)
N#CC1=C(N)C(C#N)(C#N)[C@H](c2ccoc2)[C@H]2CN(Cc3ccccc3)CC=C12	KCNK9 block -8.78

High-throughput results as filed in PubChem BioAssay.
